Sampled rows, rich in hits. Any-hit rate of the full collection: about 2.9%.
GalR3 antagonist: human GalR3 antagonism; inhibition, % at 3 µM; 360,000 tested, 0.44% active; AID 651719; O60755; HEK293 GalR3-CNG cAMP membrane potential fluorescence; galR3 body fused to GalR1 C-terminus;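 active = inhibition above the screen-wide average plus 3 SD, cut at about 13% in these data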;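 note: forskolin and galanin both at EC90 stimulate the cells; cAMP rise reported by CNG channel membrane potential dye signal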
Target sequence (O60755 1-299 limits assumed): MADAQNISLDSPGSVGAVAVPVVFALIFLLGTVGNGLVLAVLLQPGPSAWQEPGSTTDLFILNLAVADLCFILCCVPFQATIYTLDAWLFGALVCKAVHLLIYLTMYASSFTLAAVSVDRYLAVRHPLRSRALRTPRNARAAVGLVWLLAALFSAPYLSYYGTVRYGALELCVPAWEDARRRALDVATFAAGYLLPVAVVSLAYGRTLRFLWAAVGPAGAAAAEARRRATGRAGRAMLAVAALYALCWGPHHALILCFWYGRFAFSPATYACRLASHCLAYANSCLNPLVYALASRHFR
MC4R antagonist: human MC4R antagonism in cAMP assay | inhibition, % at 6.5 µM | MC4R-expressing cells, MTII-stimulated cAMP, LANCE TR-FRET | P32245 | 360,000 tested, 0.48% active;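 active = inhibition above its plate's cutoff, the mean of tested wells on that plate plus 3 SD, cut at about 29% in these data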
Target sequence (P32245 whole entry, looked up): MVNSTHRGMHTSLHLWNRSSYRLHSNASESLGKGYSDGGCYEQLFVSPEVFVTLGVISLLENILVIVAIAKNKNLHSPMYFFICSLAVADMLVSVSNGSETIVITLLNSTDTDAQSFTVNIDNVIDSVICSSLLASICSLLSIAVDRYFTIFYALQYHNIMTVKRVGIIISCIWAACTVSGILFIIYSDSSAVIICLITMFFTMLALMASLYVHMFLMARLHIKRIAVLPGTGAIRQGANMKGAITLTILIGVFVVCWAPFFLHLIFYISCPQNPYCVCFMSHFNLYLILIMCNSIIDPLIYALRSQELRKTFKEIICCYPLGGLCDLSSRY
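Material: U2OS-MC4R stable cell line | Reagent: Melanotan II challenge after compound preincubation | Doses: One concentration, 6.5 µM nominal | Incubation: 30-min compound preincubation, 1-h Melanotan II challenge, 1-h detection, room temperature | Signal: TR-FRET cAMP assay | Replicates: One well per compound, no replicates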
TAG inh: triacylglycerol accumulation inhibition | H9c2 cells, Nile Red lipid (TAG) fluorescence; cells loaded with 200 µM oleic acid | inhibition, % at 12.5 µM | 230,000 tested, 0.66% active;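 active = pattern-corrected inhibition of lipid staining of at least 50% with the nuclear-stain viability signal not falling by more than 50%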
Calb FLC: C. albicans growth modulation with fluconazole; growth inhibition, % (no concentration beside the values); C. albicans CaCi-2 + fluconazole, Alamar Blue growth, 48 h; 300,000 tested, 0.57% active; AID 1979;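 active = growth inhibition above about 58% in most replicates, limit read from the data, passing the limit was not always enough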;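 note: all wells also contain fluconazole at 8 µg/ml as a sub-toxic cotreatment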
MC4R barr agon: activates human MC4R beta-arrestin recruitment; U2OS MC4R beta-arrestin complementation, luminescence; percent of melanotan II response, DMSO zero; activation, % at 8.9 µM; 360,000 tested, 0.98% active;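 active = activation above a per-plate cutoff, the mean activation of sample wells on that plate plus 3 SD, cut at about 8% in these data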
Efflux pump mplx: blocks antifungal efflux pumps in multiplex yeast assay; AID 485275; S. cerevisiae Candida pump triplex, Nile Red efflux; inhibition, % at 10 µM; 330,000 tested, 0.44% active;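 active = plate passing quality check with inhibition over a set limit, or well fluorescence over plate mean plus 4 SD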;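 note: Nile Red retained in pooled yeast measured as flow cytometry median fluorescence; higher means more Nile Red kept so more efflux inhibition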
MC4R barr conf: human MC4R beta-arrestin agonism confirmation; activation, % at 8.9 µM; U2OS MC4R beta-arrestin recruitment, luminescence; scaled DMSO 0%, Melanotan II 100%; shares compounds with MC4R barr agon; 2,400 tested, 31% active;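 active = mean activation across replicates above the hit cutoff set in the earlier primary screen, cut at about 8% in these data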
MOR DOR agonist: activates mu-delta opioid heterodimer, MC4R agonist counter-screen | shares compounds with MC4R barr agon | U2OS PathHunter beta-arrestin, beta-gal luminescence; percent of deltorphin B response, DMSO zero | activation, % at 9.2 µM | 2,400 tested, 5.8% active | AID 602194;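 active = mean activation across replicates exceeds the hit threshold derived in the earlier primary screen, cut at about 18% in these data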
Each line names hits and unclear results; the compound was inactive in the other large screens (follow-up assays come after a bar, where shown).

COc1ccc(-c2cn[nH]c2-c2ccc(OCc3ccccc3F)cc2O)cc1OC	MC4R barr agon 14 | MC4R barr conf inactive | MOR DOR agonist inactive
CCOc1ccccc1OCC(=O)Nc1cc(C)on1	none (no result: Calb FLC)
Cc1ccc(C)c(Cn2cnc3c(nnn3-c3ccc(F)cc3)c2=O)c1	MC4R barr agon 13 (no result: TAG inh) | MC4R barr conf inactive | MOR DOR agonist inactive
Cc1ccc(Nc2cc(C)nc(-c3ccccc3O)n2)cc1	none
CC(C)NS(=O)(=O)c1ccc(NC(=S)NC(=O)c2ccc(-c3ccccc3)cc2)cc1	none (no result: TAG inh)
CCSc1nc2ccccc2c(=O)n1C1CCOC(C)(C)C1 (stereo not given)	none
Oc1c(C(Nc2ccccn2)c2cccnc2)cc(Cl)c2cccnc12 (stereo not given)	none (no result: TAG inh)
CCCCNc1cccc2c1S(=O)(=O)N[C@H](Cc1ccccc1)CO2	none (no result: MC4R antagonist, TAG inh, Calb FLC, MC4R barr agon, Efflux pump mplx)
Cc1ccccc1/C=N/n1c(-c2cc(-c3ccccc3)n[nH]2)n[nH]c1=S	MC4R barr agon 13 | MC4R barr conf inactive | MOR DOR agonist inactive
N#C/C(=C\c1ccc(Sc2ccccc2)o1)c1nc2ccccc2[nH]1	MC4R barr agon 12 (no result: TAG inh) | MC4R barr conf inactive | MOR DOR agonist inactive
CC(=O)c1cccc(NS(=O)(=O)c2ccc(N/C=C\C(=O)c3ccc(C)cc3)cc2)c1	MC4R barr agon 30 | MC4R barr conf inactive | MOR DOR agonist inactive
COc1cccc(OC)c1C(=O)Nc1nc(COc2ccccc2)cs1	MC4R barr agon 12 | MC4R barr conf inactive | MOR DOR agonist inactive
O=C(Nc1nc(-c2ccc(F)c(F)c2)cs1)Nc1ccc(F)cc1F	MC4R barr agon 10 (no result: TAG inh) | MC4R barr conf inactive | MOR DOR agonist inactive
COc1cc(C)c(/C=C(\C#N)C(=O)Nc2cccc(C)c2)cc1C(C)C	MC4R barr agon 13 (no result: TAG inh) | MC4R barr conf inactive | MOR DOR agonist inactive
CSc1nc(C)cc(-c2cc(C(=O)Nc3ccccc3)on2)n1	none (no result: GalR3 antagonist, MC4R antagonist, TAG inh, MC4R barr agon)
CC(C)CSc1nc2c(c(=O)[nH]c(=O)n2C)n1CC(O)COc1cccc2ccccc12 (stereo not given)	MC4R barr agon 14 (no result: Efflux pump mplx) | MC4R barr conf inactive | MOR DOR agonist inactive
Cc1cc2c(nc1C)CCCN2S(=O)(=O)c1ccc(F)cc1	none (no result: MC4R antagonist, TAG inh, Calb FLC, MC4R barr agon, Efflux pump mplx)
CCN(CCOC(=O)Nc1ccc(Cl)cc1)C(=O)Nc1ccc(Cl)cc1	none (no result: MC4R antagonist, TAG inh, Calb FLC, MC4R barr agon, Efflux pump mplx)
COCCNC(=O)C1(C)CCN(Cc2ccc(C(C)C)cc2)C1 (stereo not given)	none (no result: Calb FLC, Efflux pump mplx)
Cc1cc(C(=O)N/N=C/c2ccc([N+](=O)[O-])o2)c(C)o1	none
CC(=O)c1nn(-c2ccc(Cl)cc2)cc1C(=O)c1ccc(C)cc1	MC4R barr agon 21 | MC4R barr conf 13 | MOR DOR agonist inactive
Cc1[nH]n(-c2ccccc2)c(=O)c1/C=N/NC(=O)c1cccc([N+](=O)[O-])c1	none (no result: Calb FLC)
COCCNC(=O)c1ccc(-n2c(SCc3cc(F)ccc3F)nc3ccccc3c2=O)cc1	MC4R barr agon 12 (no result: TAG inh) | MC4R barr conf 8.3 | MOR DOR agonist inactive
O=C1N=C(N2CCC(Cc3ccccc3)CC2)S/C1=C/c1cn[nH]c1-c1ccccc1	none
CCC(C)c1ccc(OCCn2cc(/C=N/NC(=O)CSc3nnc(C)s3)c3ccccc32)cc1 (stereo not given)	MC4R barr agon 16 | MC4R barr conf inactive | MOR DOR agonist inactive
O=C(c1cccc(-c2ccc(O)cc2)c1)N1CCN(c2ccc(F)cc2)CC1	MC4R barr agon 13 | MC4R barr conf inactive | MOR DOR agonist inactive
CC(C)(C)NC(=O)CN(C(=O)CCC(=O)Nc1nccs1)c1ccccc1F	MC4R barr agon 12 (no result: Calb FLC, Efflux pump mplx) | MC4R barr conf inactive | MOR DOR agonist inactive
N#C/C(=C\c1cn(Cc2ccccc2)c2ccccc12)C(=O)NCc1ccco1	MC4R barr agon 17 (no result: TAG inh) | MC4R barr conf inactive | MOR DOR agonist inactive
Cc1ccc(CN2C(=O)CCC2C(=O)NCCCN2CCOCC2)cc1 (stereo not given)	none
Cc1noc(C)c1C(=O)OC(C)C(=O)c1c[nH]c2ccccc12 (stereo not given)	none (no result: Calb FLC, Efflux pump mplx)
COc1ccc(C(=O)C(=O)N2CCN(S(=O)(=O)c3cccc4c(N(C)C)cccc34)CC2)cc1OC	none (no result: MC4R antagonist, TAG inh, Calb FLC, MC4R barr agon, Efflux pump mplx)
COc1ccc2sc(-c3ccc(N(C)C)cc3)c(C#CC(C)(C)O)c2c1	none (no result: Calb FLC)
CCN(CC)C(=O)c1ccc2sc([C@@H]3O[C@H](CO)[C@H](O)[C@H](O)[C@H]3O)nc2c1	none (no result: Calb FLC, Efflux pump mplx)
CC(=O)NC(c1ccco1)c1cc(Cl)c2cccnc2c1O (stereo not given)	none (no result: Calb FLC, Efflux pump mplx)
O=C(Nc1ccccc1Oc1ccccc1)c1cc([N+](=O)[O-])ccc1Cl	MC4R barr agon 14 (no result: TAG inh) | MC4R barr conf inactive | MOR DOR agonist inactive
CCOC(=O)c1c(C)[nH]c(C)c1C(=O)CSc1nnc(-c2ccc(OC(F)F)cc2)o1	MC4R barr agon 29 (no result: TAG inh) | MC4R barr conf inactive | MOR DOR agonist inactive
CCSc1ccc(-c2nn(-c3ccccc3)cc2/C=C(/C#N)C(=O)NCCCOC)cc1	MC4R barr agon 22 (no result: TAG inh, Calb FLC) | MC4R barr conf 40 | MOR DOR agonist 19
c1ccc(Cc2cnc(N3CCN(Cc4ccc5c(c4)OCCO5)CC3)nc2)cc1	none (no result: MC4R antagonist, TAG inh, Calb FLC, MC4R barr agon, Efflux pump mplx)
COc1cc(C(=O)NCCNC(=O)c2ccco2)cc(OC)c1OC	none (no result: Calb FLC, Efflux pump mplx)
C=CC[C@H](CC(=O)N[C@H](CO)Cc1ccccc1)C(=O)N[C@H](COC(=O)[C@H](CC=C)CC(=O)OC(C)(C)C)Cc1c[nH]c2ccccc12	MC4R barr agon 22 (no result: Calb FLC) | MC4R barr conf inactive | MOR DOR agonist inactive
CC1=CC(C)[C@H](/C=N/n2c(=O)[nH]c3c([nH]c4ccc(Br)cc43)c2=O)C(C)C1 (stereo not given in full)	none
CC(=O)Nc1ccc(C(=O)N2CCCC(c3cc(C(=O)NCc4ccccc4)no3)C2)cc1 (stereo not given)	none (no result: Calb FLC, Efflux pump mplx)
COC(=O)C1=C(C)N(Cc2ccc(C(F)(F)F)cc2)C(=NCc2cccc(C(F)(F)F)c2)NC1c1ccccc1C(F)(F)F (stereo not given)	none (no result: MC4R antagonist, TAG inh, Calb FLC, MC4R barr agon, Efflux pump mplx)
Cc1ccc(/C=N/N2CCN(Cc3ccc(C)cc3)CC2)cc1	none
CCOc1ccc(Nc2nc(-c3cccnc3)cs2)cc1	MC4R barr agon 25 (no result: TAG inh) | MC4R barr conf inactive | MOR DOR agonist inactive
Clc1ccc(Cl)c(-c2nn3c(COc4ccccc4)nnc3s2)c1	MC4R barr agon 17 (no result: TAG inh) | MC4R barr conf 11 | MOR DOR agonist inactive
COc1cc(/C=N/NC(=O)c2sc3nc(C)cc(C)c3c2N)ccc1O	MC4R barr agon 16 | MC4R barr conf inactive | MOR DOR agonist inactive
CC(=O)c1nn(-c2cccc(C)c2)cc1C(=O)c1cccc(Br)c1	MC4R barr agon 12 | MC4R barr conf inactive | MOR DOR agonist inactive
CSc1cccc(NC(=O)CN(c2ccc(C)cc2C)S(C)(=O)=O)c1	MC4R barr agon 10 | MC4R barr conf inactive | MOR DOR agonist inactive

Screening data as filed in PubChem.
